Experimental data reported in ChEMBL document CHEMBL3608246, “Novel benzidine and diaminofluorene prolinamide derivatives as potent hepatitis C virus NS5A inhibitors” (Eur J Med Chem, 2015).

Assays:
[1] = Cytotoxicity against human Huh7.5.1 cells; assay type: cell-based, Huh-7
[2] = test system: Hepatitis C virus; experiment: Antiviral activity against HCV genotype 1b NK/R2AN infected in human Huh7.5.1 cells assessed as reduction in virus replication by luciferase reporter gene assay; assay type: functional, organism-based, Hepacivirus hominis, subtype 1b NK/R2AN, Huh-7
[3] = test system: Hepatitis C virus; experiment: Antiviral activity against HCV genotype 2a JFH5a infected in human Huh7.5.1 cells transfected with JFH5a-Rluc-ad34 assessed as reduction in virus proliferation by luciferase reporter gene assay; assay type: functional, cell-based, Hepacivirus hominis, Huh-7
[4] = target: Cytochrome P450 2C9 (Homo sapiens, UniProt P11712); experiment: Inhibition of human CYP2C9 by luminometry; assay type: ADME
Chain of Cytochrome P450 2C9 (P11712 whole entry): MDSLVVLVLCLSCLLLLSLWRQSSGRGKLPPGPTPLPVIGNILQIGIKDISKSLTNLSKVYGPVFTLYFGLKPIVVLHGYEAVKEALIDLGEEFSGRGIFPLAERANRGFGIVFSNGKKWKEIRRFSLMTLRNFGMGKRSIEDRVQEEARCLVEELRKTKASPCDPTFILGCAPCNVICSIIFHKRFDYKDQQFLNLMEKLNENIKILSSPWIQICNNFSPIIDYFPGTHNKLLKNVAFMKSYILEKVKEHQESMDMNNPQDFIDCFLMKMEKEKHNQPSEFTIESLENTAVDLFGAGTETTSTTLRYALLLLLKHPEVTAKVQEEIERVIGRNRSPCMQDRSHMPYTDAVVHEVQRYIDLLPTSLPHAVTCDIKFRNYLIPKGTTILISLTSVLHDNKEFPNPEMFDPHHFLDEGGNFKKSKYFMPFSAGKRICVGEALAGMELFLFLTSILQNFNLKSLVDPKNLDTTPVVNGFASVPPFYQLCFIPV
Summary of the method: (§1)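 Human CYP1A2, 2C9, 2C19, 2D6 and 3A4 inhibition by P450-Glo luminescent assay per kit protocol; compounds at 100, 50, 10, 5, 1, 0.1 and 0.01 µM; luminometer read-out.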

[5] = Half life in Sprague-Dawley rat at 10 mg/kg, po by LC/MS/MS method; assay type: ADME, organism-based; settings: in vivo
Summary of the method: (§2)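 Sprague-Dawley rats, 2 male and 1 female per compound per route, parallel design. Vehicle 5% DMSO, 10% solutol, 85% HPBCD; IV 5 mg/kg bolus via tail vein, oral 10 mg/kg. Blood into K2-EDTA tubes at several time points, centrifuged, plasma analysed by LC/MS/MS; non-compartmental analysis.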

[6] = target: hERG (KCNH2) (Homo sapiens, UniProt Q12809); experiment: Inhibition of human ERG at 10 uM by fluorescence polarization assay based ligand binding assay
Chain of hERG (KCNH2) (Q12809 whole entry): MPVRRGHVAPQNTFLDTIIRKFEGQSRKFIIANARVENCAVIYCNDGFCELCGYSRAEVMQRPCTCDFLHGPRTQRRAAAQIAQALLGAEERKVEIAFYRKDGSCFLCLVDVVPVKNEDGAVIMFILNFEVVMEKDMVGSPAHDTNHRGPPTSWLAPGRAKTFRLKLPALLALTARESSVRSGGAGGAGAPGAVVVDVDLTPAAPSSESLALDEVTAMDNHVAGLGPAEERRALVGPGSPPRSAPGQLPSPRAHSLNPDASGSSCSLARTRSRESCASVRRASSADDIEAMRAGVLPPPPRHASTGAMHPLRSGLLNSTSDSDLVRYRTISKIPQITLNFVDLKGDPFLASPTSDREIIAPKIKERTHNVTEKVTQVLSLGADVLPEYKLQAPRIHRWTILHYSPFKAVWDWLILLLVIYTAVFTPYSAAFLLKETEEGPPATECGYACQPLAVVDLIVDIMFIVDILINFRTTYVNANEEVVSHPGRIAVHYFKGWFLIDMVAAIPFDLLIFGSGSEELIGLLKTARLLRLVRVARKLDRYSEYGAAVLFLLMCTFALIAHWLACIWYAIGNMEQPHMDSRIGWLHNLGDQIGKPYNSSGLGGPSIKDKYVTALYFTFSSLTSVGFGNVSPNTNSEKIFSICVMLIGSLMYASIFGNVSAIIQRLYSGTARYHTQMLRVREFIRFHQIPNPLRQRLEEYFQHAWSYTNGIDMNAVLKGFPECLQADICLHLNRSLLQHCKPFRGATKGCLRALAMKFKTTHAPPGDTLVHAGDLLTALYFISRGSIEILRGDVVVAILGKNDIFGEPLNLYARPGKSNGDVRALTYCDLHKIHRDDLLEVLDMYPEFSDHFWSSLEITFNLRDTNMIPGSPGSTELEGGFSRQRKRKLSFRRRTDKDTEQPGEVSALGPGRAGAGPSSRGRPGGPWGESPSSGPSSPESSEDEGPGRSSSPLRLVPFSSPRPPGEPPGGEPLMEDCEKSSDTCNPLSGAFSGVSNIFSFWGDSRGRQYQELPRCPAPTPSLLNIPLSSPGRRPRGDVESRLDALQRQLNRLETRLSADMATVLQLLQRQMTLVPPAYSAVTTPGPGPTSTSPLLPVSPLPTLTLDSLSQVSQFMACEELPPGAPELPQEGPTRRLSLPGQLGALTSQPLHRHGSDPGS

[7] = Stability in rat plasma assessed as compound remaining t 100 uM after 0.5 hrs by LC-MS/MS method; assay type: ADME, cell-free; settings: read-out: Stability
Summary of the method: (§3)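 Rat plasma pre-warmed 5 min at 37 °C, mixed with test compound from 100 µM stock (3 into 297 parts), incubated at 37 °C; sampled at 0, 15, 30, 60, 120 min, acetonitrile-precipitated, centrifuged 10 min, supernatant analysed by LC-MS/MS.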

[8] = Stability in human liver microsomes assessed as compound remaining at 1 uM after 0.5 hrs by LC-MS/MS method; assay type: ADME; settings: read-out: Stability
Summary of the method: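 Pooled human liver microsomal fraction with β-NADPH, compound at 1 µM, incubated over 30 min; remaining compound in supernatant quantified by LC-MS/MS.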

[9] = Stability in rat plasma assessed as compound remaining at 100 uM after 1 hr by LC-MS/MS method; assay type: ADME, cell-free; settings: read-out: Stability; summary of the method: as §3
[10] = target: Cytochrome P450 2D6 (Homo sapiens, UniProt P10635); experiment: Inhibition of human CYP2D6 by luminometry; assay type: ADME; summary of the method: as §1
Chain of Cytochrome P450 2D6 (P10635 whole entry): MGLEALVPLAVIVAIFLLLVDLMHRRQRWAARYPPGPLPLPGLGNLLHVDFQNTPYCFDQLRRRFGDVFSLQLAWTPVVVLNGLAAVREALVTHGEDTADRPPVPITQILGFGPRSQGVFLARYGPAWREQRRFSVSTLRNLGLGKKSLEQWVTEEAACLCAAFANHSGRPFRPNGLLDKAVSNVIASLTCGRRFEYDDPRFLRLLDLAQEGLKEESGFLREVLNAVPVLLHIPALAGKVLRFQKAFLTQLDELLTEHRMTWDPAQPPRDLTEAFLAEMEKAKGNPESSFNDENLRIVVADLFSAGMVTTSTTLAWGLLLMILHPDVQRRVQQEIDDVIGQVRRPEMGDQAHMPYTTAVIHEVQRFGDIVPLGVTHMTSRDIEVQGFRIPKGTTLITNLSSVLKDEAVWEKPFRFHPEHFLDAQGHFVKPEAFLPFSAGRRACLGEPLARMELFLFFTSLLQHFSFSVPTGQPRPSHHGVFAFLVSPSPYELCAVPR

[11] = Half life in Sprague-Dawley rat at 5 mg/kg, iv by LC/MS/MS method; assay type: ADME, organism-based; settings: in vivo; summary of the method: as §2
[12] = target: Cytochrome P450 3A4 (Homo sapiens, UniProt P08684); experiment: Inhibition of human CYP3A4 by luminometry; assay type: ADME; summary of the method: as §1
Chain of Cytochrome P450 3A4 (P08684 whole entry): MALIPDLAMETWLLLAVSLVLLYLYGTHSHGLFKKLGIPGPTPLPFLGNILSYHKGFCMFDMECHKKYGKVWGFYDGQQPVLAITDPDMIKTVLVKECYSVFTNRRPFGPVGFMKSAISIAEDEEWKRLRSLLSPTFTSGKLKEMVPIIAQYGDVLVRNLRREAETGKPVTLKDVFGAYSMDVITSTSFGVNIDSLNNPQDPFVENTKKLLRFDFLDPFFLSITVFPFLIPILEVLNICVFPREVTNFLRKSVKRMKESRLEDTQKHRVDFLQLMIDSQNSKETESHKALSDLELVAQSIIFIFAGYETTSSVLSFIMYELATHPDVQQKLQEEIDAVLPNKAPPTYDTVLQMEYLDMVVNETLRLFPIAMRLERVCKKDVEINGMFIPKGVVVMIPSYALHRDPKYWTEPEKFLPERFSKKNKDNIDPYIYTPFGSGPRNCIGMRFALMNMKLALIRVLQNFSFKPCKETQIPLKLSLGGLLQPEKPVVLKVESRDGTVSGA

[13] = Stability in rat plasma assessed as compound remaining at 100 uM after 2 hrs by LC-MS/MS method; assay type: ADME, cell-free; settings: read-out: Stability; summary of the method: as §3
[14] = target: Cytochrome P450 2C19 (Homo sapiens, UniProt P33261); experiment: Inhibition of human CYP2C19 by luminometry; assay type: ADME; summary of the method: as §1
Chain of Cytochrome P450 2C19 (P33261 whole entry): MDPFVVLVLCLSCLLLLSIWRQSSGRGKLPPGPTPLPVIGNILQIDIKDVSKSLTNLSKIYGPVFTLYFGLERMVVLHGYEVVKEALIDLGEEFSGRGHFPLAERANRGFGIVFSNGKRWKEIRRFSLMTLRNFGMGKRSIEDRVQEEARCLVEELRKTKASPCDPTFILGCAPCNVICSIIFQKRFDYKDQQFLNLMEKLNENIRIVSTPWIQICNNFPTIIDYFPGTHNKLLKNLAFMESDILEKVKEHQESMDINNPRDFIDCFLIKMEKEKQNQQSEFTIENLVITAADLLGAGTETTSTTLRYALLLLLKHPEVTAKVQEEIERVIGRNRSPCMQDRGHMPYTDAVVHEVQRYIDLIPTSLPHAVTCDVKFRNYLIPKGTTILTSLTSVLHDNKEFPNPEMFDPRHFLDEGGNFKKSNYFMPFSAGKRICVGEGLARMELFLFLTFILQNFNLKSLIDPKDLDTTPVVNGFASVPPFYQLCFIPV

[15] = target: T1, Cytochrome P450 1A2 (Homo sapiens, UniProt P05177); experiment: Inhibition of human CYP1A2 by luminometry; assay type: ADME; summary of the method: as §1
T1 sequence (P05177 whole entry): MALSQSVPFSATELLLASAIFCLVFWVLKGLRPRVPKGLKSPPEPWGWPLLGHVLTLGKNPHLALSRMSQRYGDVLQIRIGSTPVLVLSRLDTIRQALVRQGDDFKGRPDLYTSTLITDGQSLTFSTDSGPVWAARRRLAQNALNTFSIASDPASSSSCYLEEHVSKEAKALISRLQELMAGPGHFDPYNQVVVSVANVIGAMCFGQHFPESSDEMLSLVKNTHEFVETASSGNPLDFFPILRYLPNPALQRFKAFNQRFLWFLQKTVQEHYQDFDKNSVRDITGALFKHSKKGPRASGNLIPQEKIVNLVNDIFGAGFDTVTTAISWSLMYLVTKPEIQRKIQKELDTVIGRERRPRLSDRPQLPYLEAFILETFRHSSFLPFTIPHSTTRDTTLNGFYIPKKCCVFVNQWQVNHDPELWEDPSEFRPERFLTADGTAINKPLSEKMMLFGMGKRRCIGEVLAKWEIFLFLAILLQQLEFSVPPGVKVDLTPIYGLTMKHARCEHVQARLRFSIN

[16] = Oral bioavailability in Sprague-Dawley rat at 10 mg/kg by LC/MS/MS method; assay type: ADME, organism-based; settings: in vivo; summary of the method: as §2
[17] = Hepatitis C virus, subtype 1b NK/R2AN, Huh-7
[18] = Hepatitis C virus, genotype 2a JFH5a, Huh-7

COC(=O)N[C@@H](C(=O)N1CCCC[C@H]1C(=O)Nc1ccc(-c2ccc(NC(=O)[C@@H]3CCCCN3C(=O)[C@H](NC(=O)OC)c3ccccc3)cc2)cc1)c1ccccc1
CC50 [1]: > 25000 nM
EC50 [2, 17]: 2.1 nM
EC50 [3, 18]: 180 nM

COC(=O)N[C@@H](C(=O)N1CCC[C@@]1(C)C(=O)Nc1ccc(-c2ccc(NC(=O)[C@]3(C)CCCN3C(=O)[C@H](NC(=O)OC)c3ccccc3)cc2)cc1)c1ccccc1
CC50 [1]: > 25000 nM
EC50 [2, 17]: 2.2 nM
EC50 [3, 18]: 3.3 nM

COC(=O)N[C@@H](C(=O)N1CCC[C@H]1C(=O)Nc1ccc(-c2ccc(NC(=O)[C@@H]3CCCN3C(=O)[C@H](NC(=O)OC)c3ccccc3)cc2C(F)(F)F)c(C(F)(F)F)c1)c1ccccc1 (stereo in doubt; form 3)
EC50 ([2]; huh-7): 2.4 nM
EC50 ([3]; huh-7): 24.6 nM

COC(=O)N[C@@H](C(=O)N1CCC[C@H]1C(=O)Nc1ccc(-c2ccc(NC(=O)[C@@H]3CCCN3C(=O)[C@H](NC(=O)OC)c3ccccc3)cc2C(F)(F)F)c(C(F)(F)F)c1)c1ccccc1 (stereo in doubt; form 1)
EC50 [4]: 660 nM
half-life [5]: 3.8 h
inhibition at 10 µM [6]: 7.98%
remaining at 0.5 h, 100 µM [7]: 93%
EC50 ([2]; huh-7): 0.0025 nM
remaining at 0.5 h, 1 µM [8]: 79%
remaining at 1 h, 100 µM [9]: 99%
EC50 [10]: > 100000 nM
half-life [11]: 2.9 h
EC50 [12]: 4640 nM
remaining at 2 h, 100 µM [13]: 99%
EC50 ([3]; huh-7): 0.025 nM
EC50 [14]: 4640 nM
EC50 [15]: 78800 nM
bioavailability [16]: 11.7%

COC(=O)N[C@@H](C(=O)N1CCC[C@H]1C(=O)Nc1ccc2c(c1)C(=O)c1cc(NC(=O)[C@@H]3CCCN3C(=O)[C@H](NC(=O)OC)c3ccccc3)ccc1-2)c1ccccc1
CC50 [1]: > 25000 nM
EC50 [2, 17]: 0.004 nM
EC50 [3, 18]: 4.3 nM

COC(=O)N[C@@H](C(=O)N1CCC[C@H]1C(=O)Nc1ccc(-c2ccc(NC(=O)[C@@H]3CCCN3C(=O)[C@H](NC(=O)OC)c3ccccc3)cc2)cc1)c1ccccc1
CC50 [1]: > 25000 nM

COC(=O)N[C@@H](C(=O)N1CCC[C@H]1C(=O)Nc1ccc(-c2ccc(NC(=O)[C@@H]3CCCN3C(=O)[C@H](NC(=O)OC)c3ccccc3)cc2Br)c(Br)c1)c1ccccc1
CC50 [1]: > 25000 nM
EC50 [2, 17]: 0.007 nM
EC50 [3, 18]: 0.01 nM

COC(=O)N[C@@H](C(=O)N1CCCC[C@@H]1C(=O)Nc1ccc(-c2ccc(NC(=O)[C@H]3CCCCN3C(=O)[C@H](NC(=O)OC)c3ccccc3)cc2)cc1)c1ccccc1
CC50 [1]: > 25000 nM
EC50 [2, 17]: 370 nM
EC50 [3, 18]: 419 nM

COC(=O)N[C@@H](C(=O)N1CCC[C@H]1C(=O)Nc1ccc(-c2ccc(NC(=O)[C@@H]3CCCN3C(=O)[C@H](NC(=O)OC)c3ccccc3)cc2F)c(F)c1)c1ccccc1
EC50 [4]: 87.7 nM
CC50 [1]: > 25000 nM
half-life [5]: 2.34 h
inhibition at 10 µM [6]: < 1%
remaining at 0.5 h, 100 µM [7]: 65%
EC50 [2, 17]: 0.005 nM
remaining at 0.5 h, 1 µM [8]: 97%
remaining at 1 h, 100 µM [9]: 61%
EC50 [10]: 4940 nM
half-life [11]: 0.88 h
EC50 [12]: 2460 nM
remaining at 2 h, 100 µM [13]: 63%
EC50 [3, 18]: 0.16 nM
EC50 [14]: 724 nM
EC50 [15]: > 100000 nM
bioavailability [16]: 3.12%

COC(=O)N[C@@H](C(=O)N1CCC[C@H]1C(=O)Nc1ccc(-c2ccc(NC(=O)[C@@H]3CCCN3C(=O)[C@H](NC(=O)OC)c3ccccc3)c(C)c2)cc1C)c1ccccc1
CC50 [1]: > 25000 nM
EC50 [2, 17]: 7.4 nM
EC50 [3, 18]: 193 nM

COC(=O)N[C@@H](C(=O)N1CCC[C@H]1C(=O)Nc1ccc(-c2ccc(NC(=O)[C@@H]3CCCN3C(=O)[C@H](NC(=O)OC)c3ccccc3)cc2C(F)(F)F)c(C(F)(F)F)c1)c1ccccc1 (stereo in doubt; form 2)
CC50 [1]: > 25000 nM
EC50 ([2]; huh-7): 27.9 nM
EC50 ([3]; huh-7): 332 nM

COC(=O)N[C@@H](C(=O)N1CCC[C@@H]1C(=O)Nc1ccc(-c2ccc(NC(=O)[C@H]3CCCN3C(=O)[C@H](NC(=O)OC)c3ccccc3)cc2)cc1)c1ccccc1
CC50 [1]: > 25000 nM
EC50 [2, 17]: 83 nM
EC50 [3, 18]: 1770 nM

COC(=O)N[C@@H](C(=O)N1CCC[C@H]1C(=O)Nc1ccc(-c2ccc(NC(=O)[C@@H]3CCCN3C(=O)[C@H](NC(=O)OC)c3ccccc3)cc2Cl)c(Cl)c1)c1ccccc1
EC50 [4]: 116 nM
CC50 [1]: > 25000 nM
half-life [5]: 6.37 h
inhibition at 10 µM [6]: 5.8%
remaining at 0.5 h, 100 µM [7]: 72%
EC50 [2, 17]: 0.007 nM
remaining at 0.5 h, 1 µM [8]: 96%
remaining at 1 h, 100 µM [9]: 75%
EC50 [10]: 41200 nM
half-life [11]: 1.55 h
EC50 [12]: 3990 nM
remaining at 2 h, 100 µM [13]: 70%
EC50 [3, 18]: 0.01 nM
EC50 [14]: 1040 nM
EC50 [15]: 23900 nM
bioavailability [16]: 4.99%

COC(=O)N[C@@H](C(=O)N1CCC[C@H]1C(=O)Nc1ccc2c(c1)Cc1cc(NC(=O)[C@@H]3CCCN3C(=O)[C@H](NC(=O)OC)c3ccccc3)ccc1-2)c1ccccc1
CC50 [1]: > 25000 nM
EC50 [2, 17]: 0.009 nM
EC50 [3, 18]: 5.6 nM

COC(=O)N[C@@H](C(=O)N1CSC[C@H]1C(=O)Nc1ccc(-c2ccc(NC(=O)[C@@H]3CSCN3C(=O)[C@H](NC(=O)OC)c3ccccc3)cc2)cc1)c1ccccc1
CC50 [1]: > 25000 nM
EC50 [2, 17]: 0.027 nM
EC50 [3, 18]: 15.5 nM

COC(=O)N[C@@H](C(=O)N1CCC[C@H]1C(=O)Nc1ccc(-c2ccc(NC(=O)[C@@H]3CCCN3C(=O)[C@H](NC(=O)OC)c3ccccc3)cc2C)c(C)c1)c1ccccc1
CC50 [1]: > 25000 nM
EC50 [2, 17]: 0.035 nM
EC50 [3, 18]: 0.32 nM

COC(=O)N[C@@H](C(=O)N1CCC[C@H]1C(=O)Nc1ccc2c(c1)C(C)(C)c1cc(NC(=O)[C@@H]3CCCN3C(=O)[C@H](NC(=O)OC)c3ccccc3)ccc1-2)c1ccccc1
EC50 [4]: 269 nM
CC50 [1]: > 25000 nM
half-life [5]: 4.45 h
inhibition at 10 µM [6]: 25.7%
EC50 [2, 17]: 0.004 nM
remaining at 0.5 h, 1 µM [8]: 95%
EC50 [10]: > 100000 nM
half-life [11]: 1.62 h
EC50 [12]: 1030 nM
EC50 [3, 18]: 0.02 nM
EC50 [14]: 2940 nM
EC50 [15]: > 100000 nM
bioavailability [16]: 13.8%

COC(=O)N[C@@H](C(=O)N1CC(=O)C[C@H]1C(=O)Nc1ccc(-c2ccc(NC(=O)[C@@H]3CC(=O)CN3C(=O)[C@H](NC(=O)OC)c3ccccc3)cc2)cc1)c1ccccc1
CC50 [1]: > 25000 nM
EC50 [2, 17]: 0.044 nM
EC50 [3, 18]: 0.26 nM
